Laboratory results as given in ChEMBL document CHEMBL4007437, “High-Potency Phenylquinoxalinone Cystic Fibrosis Transmembrane Conductance Regulator (CFTR) Activators” (J Med Chem, 2017).
Calls of active or inactive are those of the source. The calls are words filed in the database; no cut-off is given here.

Key:
[1] = target: Cystic fibrosis transmembrane conductance regulator (Homo sapiens, UniProt P13569, H148Q); experiment: Activation of human CFTR expressed in FRT cells co-expressing YFP H148Q mutant assessed as increase in forskolin-stimulated iodide influx measured after 10 mins by fluorescence assay; format: cell-based
Method in brief: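 FRT cells stably coexpressing human wild-type CFTR and YFP-H148Q, near-confluent; washed with PBS, then 10 min in PBS with test compound and 125 nM forskolin. YFP fluorescence recorded 2 s baseline and 12 s after iodide addition (final 140 mM). Iodide influx rates fitted to concentration–response curves for EC50.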

Mus musculus [2] = experiment: Suppression of constipation in po dosed loperamide-induced CD1 mouse acute constipation model assessed as normalization of pellet number administered 1 hr prior to loperamide addition measured after 3 hrs; format: functional
Method in brief: (§1)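 CD1 mice, 8–10 weeks; compound or vehicle (saline, 5% DMSO, 10% Kolliphor HS 15) given orally at 0, 0.1, 0.3, 1, 3 or 10 mg/kg 1 h before loperamide 0.3 mg/kg ip. Stool collected 3 h in metabolic cages; weight, pellet count and water content (wet/dry weights). Mean ± SEM, 4 mice per group.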

[3] = target: Cystic fibrosis transmembrane conductance regulator (Homo sapiens, UniProt P13569); experiment: Activation of human CFTR expressed in forskolin-stimulated basolateral membrane permeabilized FRT cells assessed as increase in short-circuit current amplitude after 30 mins by voltage clamp method; format: cell-based
Method in brief: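 Short-circuit current in FRT cells expressing human wild-type CFTR grown on porous filters, with a transepithelial chloride gradient and permeabilized basolateral membrane. Low-concentration forskolin added first, then cumulative activator concentrations, finally 10 μM CFTRinh-172. EC50 from concentration–response, mean ± SEM, n = 3.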

Homo sapiens [4] = organism: Homo sapiens; experiment: Activation of calcium-activated chloride channel in human HT29 cells co-expressing YFP at 10 uM after 10 mins presence of iodide by fluorescence assay; format: cell-based
[5] = Elevation of cytoplasmic calcium levels in Fischer rat thyroid cells at 10 uM after 5 mins by Fluo-4 based fluorescence assay; settings: thyroid cell
Homo sapiens [6] = organism: Homo sapiens; experiment: Inhibition of calcium-activated chloride channel in human HT29 cells co-expressing YFP assessed as reduction in ATP-stimulated calcium levels at 10 uM preincubated for 10 mins followed by ATP addition in presence of iodide by fluorescence assay; format: cell-based
Mus musculus [7] = experiment: Suppression of constipation in po dosed loperamide-induced CD1 mouse acute constipation model assessed as normalization of stool water content administered 1 hr prior to loperamide addition measured after 3 hrs; format: functional; method in brief: as §1
[8] = target: T1, Anoctamin-1 (Homo sapiens) (UniProt Q5XXA6); experiment: Inhibition of human TMEM16A expressed in FRT cells co-expressing YFP assessed as decrease in iodide influx at 10 uM measured after 10 mins in presence of ATP by fluorescence assay; format: cell-based
T1 sequence (whole entry): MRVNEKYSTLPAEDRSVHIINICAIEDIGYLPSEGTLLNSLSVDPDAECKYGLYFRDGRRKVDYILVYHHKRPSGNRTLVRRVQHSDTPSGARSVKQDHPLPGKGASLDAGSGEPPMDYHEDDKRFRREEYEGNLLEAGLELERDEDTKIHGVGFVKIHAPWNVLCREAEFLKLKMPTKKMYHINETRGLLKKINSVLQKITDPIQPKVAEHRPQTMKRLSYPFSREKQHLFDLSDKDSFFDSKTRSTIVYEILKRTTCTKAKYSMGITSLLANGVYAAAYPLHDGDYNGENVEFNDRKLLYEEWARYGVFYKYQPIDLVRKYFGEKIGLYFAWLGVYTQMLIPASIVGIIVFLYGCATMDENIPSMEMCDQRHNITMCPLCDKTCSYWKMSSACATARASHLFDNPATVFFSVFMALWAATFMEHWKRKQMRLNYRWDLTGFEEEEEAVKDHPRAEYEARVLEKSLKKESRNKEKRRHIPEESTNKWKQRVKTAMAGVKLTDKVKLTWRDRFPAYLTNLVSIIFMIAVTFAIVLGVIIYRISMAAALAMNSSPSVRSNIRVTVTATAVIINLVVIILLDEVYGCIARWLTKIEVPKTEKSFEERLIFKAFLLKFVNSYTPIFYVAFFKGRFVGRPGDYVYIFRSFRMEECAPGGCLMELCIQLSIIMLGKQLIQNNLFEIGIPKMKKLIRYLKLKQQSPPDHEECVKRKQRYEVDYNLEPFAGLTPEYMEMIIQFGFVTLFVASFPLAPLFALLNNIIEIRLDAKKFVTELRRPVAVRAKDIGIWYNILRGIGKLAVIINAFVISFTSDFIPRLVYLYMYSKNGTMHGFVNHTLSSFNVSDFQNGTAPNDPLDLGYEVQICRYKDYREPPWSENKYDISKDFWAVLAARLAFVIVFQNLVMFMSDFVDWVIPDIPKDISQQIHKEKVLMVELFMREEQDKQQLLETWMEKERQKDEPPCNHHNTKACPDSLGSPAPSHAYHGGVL
Method in brief: (§2)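 FRT cells coexpressing YFP and TMEM16A; continuous single-well YFP fluorescence for 2 s before and 12 s after addition of iodide solution (final 140 mM iodide). Activation read with iodide alone, inhibition with iodide plus ATP; compound at 10 μM. Iodide influx rate calculated from fluorescence quenching.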

[9] = Effect on forskolin-stimulated cAMP levels in Fischer rat thyroid cells at 10 uM incubated for 10 mins by immunoassay; format: ADME, cell-based; settings: thyroid cell
Method in brief: (§3)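 FRT cells incubated 10 min with 10 μM compound, without or with 90 nM forskolin, then cellular cAMP measured. Positive controls: forskolin 100 nM and 20 μM, forskolin + IBMX (20 μM + 100 μM). Mean ± SEM, n = 4.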

[10] = Effect on cAMP levels in Fischer rat thyroid cells at 10 uM incubated for 10 mins by immunoassay; format: ADME, cell-based; settings: thyroid cell; method in brief: as §3
[11] = target: T1, Anoctamin-1 (Homo sapiens); experiment: Activation of human TMEM16A expressed in FRT cells co-expressing YFP assessed as increase in iodide influx at 10 uM measured after 10 mins by fluorescence assay; format: cell-based; method in brief: as §2

Cystic fibrosis transmembrane conductance regulator (Homo sapiens, UniProt P13569, H148Q), sequence (P13569 whole entry, looked up, stated change not applied): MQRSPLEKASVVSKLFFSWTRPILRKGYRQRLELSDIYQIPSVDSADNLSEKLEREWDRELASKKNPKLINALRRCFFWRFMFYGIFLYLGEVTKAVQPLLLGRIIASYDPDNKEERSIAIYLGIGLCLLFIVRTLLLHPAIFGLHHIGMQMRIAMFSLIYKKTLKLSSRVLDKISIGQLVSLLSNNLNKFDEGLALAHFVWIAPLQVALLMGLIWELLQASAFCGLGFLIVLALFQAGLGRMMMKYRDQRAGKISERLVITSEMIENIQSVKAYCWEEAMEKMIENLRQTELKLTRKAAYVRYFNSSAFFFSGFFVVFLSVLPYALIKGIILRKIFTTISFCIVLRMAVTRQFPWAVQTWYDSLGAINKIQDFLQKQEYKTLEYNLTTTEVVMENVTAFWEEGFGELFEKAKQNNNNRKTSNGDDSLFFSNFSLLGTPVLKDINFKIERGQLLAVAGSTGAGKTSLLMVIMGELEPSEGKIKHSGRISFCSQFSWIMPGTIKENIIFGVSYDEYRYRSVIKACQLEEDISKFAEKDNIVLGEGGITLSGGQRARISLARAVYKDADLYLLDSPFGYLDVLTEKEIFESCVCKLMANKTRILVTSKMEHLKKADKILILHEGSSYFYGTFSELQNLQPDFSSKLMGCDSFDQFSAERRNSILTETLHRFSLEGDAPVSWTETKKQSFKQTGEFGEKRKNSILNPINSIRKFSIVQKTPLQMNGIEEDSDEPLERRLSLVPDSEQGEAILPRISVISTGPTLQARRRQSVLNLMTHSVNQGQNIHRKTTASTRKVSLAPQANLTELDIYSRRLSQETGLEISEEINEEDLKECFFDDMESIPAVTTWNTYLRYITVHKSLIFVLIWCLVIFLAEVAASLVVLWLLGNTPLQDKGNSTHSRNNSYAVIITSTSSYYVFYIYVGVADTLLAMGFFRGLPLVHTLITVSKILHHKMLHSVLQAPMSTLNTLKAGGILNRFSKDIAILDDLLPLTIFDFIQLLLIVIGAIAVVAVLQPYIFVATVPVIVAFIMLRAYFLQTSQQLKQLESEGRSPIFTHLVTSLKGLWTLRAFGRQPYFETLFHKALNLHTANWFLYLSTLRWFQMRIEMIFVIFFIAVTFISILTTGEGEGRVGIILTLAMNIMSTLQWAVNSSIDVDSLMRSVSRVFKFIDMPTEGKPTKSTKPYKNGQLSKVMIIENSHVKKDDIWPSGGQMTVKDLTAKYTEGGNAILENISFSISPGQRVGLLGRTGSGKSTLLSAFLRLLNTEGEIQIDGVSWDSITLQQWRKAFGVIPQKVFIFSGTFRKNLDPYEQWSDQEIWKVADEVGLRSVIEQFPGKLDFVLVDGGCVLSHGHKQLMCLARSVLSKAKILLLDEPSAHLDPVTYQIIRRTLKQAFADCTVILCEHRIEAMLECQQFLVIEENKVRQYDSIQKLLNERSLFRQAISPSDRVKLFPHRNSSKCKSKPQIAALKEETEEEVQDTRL

| EC50 ([1]; read-out: EC50) [µM] | Structure (SMILES) | other results |
| --- | --- | --- |
| > 10 | O=c1c(-c2cccc([N+](=O)[O-])c2)nc2cc(F)c(F)cc2n1Cc1ccccc1 |  |
| > 10 | Cc1cccc2nc(-c3cccc([N+](=O)[O-])c3)c(=O)n(Cc3ccccc3)c12 |  |
| > 10 | Cn1c(=O)c(-c2cccc([N+](=O)[O-])c2)nc2ccccc21 |  |
| > 10 | O=c1[nH]c2ccccc2nc1-c1cccc([N+](=O)[O-])c1 |  |
| > 10 | O=c1c(-c2cccc([N+](=O)[O-])c2)nc2cc(Cl)c(Cl)cc2n1Cc1ccccc1 |  |
| 0.01 | O=c1c(-c2cccc([N+](=O)[O-])c2)nc2ccccc2n1Cc1cccs1 | Activity [3]: Dose-dependent effect; EC50 [3]: 0.07 µM |
| > 10 | Cc1cc2nc(-c3cccc([N+](=O)[O-])c3)c(=O)n(Cc3ccccc3)c2cc1C |  |

Second part, the compound before the results:

| Structure (SMILES) | EC50 ([1]; read-out: EC50) [µM] | other results |
| --- | --- | --- |
| O=c1c(-c2cccc([N+](=O)[O-])c2)nc2ccc(Br)cc2n1Cc1ccccc1 |  | EC50 [1]: Not Active |
| O=c1c(-c2cccc([N+](=O)[O-])c2)nc2ccccc2n1Cc1ccccc1 |  | ED50 (Mus musculus [2]): < 1 mg/kg; Activity [3]: Dose-dependent effect; Activity (Homo sapiens [4]): inactive; Activity [5]: Non-Toxic; inhibition (Homo sapiens [6]): inactive; ED50 (Mus musculus [7]): < 1 mg/kg; inhibition [8]: inactive; Activity [9]: Non-Toxic; Activity [10]: Non-Toxic; Activity [11]: inactive |
| O=c1c(-c2cccc([N+](=O)[O-])c2)nc2ccccc2n1Cc1cccc2ccccc12 |  | EC50 [1]: Not Active |
| COC(=O)c1ccc([N+](=O)[O-])c(-c2nc3ccccc3n(Cc3ccccc3)c2=O)c1 | 9.9 |  |
| N#Cc1cccc(-c2nc3ccccc3n(Cc3ccccc3)c2=O)c1 | 1 |  |
| Nc1ccc([N+](=O)[O-])cc1-c1nc2cccc3c2n(c1=O)C(c1ccccc1)CO3 (centres undefined) | > 10 |  |
| Fc1ccc2nc3n(Cc4ccccc4)c4ccc(C(F)(F)F)cc4nc-3c2c1 | > 10 |  |
| O=C(O)c1ccc([N+](=O)[O-])c(-c2nc3ccccc3n(Cc3ccccc3)c2=O)c1 | > 10 |  |
| Nc1ccc(C(=O)O)cc1-c1nc2ccccc2n(Cc2ccccc2)c1=O | > 10 |  |
| O=[N+]([O-])c1ccc2nc3n(Cc4ccccc4)c4ccc(C(F)(F)F)cc4nc-3c2c1 | > 10 |  |
| CC(=O)Nc1ccc([N+](=O)[O-])cc1-c1nc2cccc3c2n(c1=O)CCO3 | 0.82 |  |
